Source: ChEMBL document CHEMBL4014344, “Discovery of the Soluble Guanylate Cyclase Stimulator Vericiguat (BAY 1021189) for the Treatment of Chronic Heart Failure” (J Med Chem, 2017)
pEC50, pIC50: −log10 of the molar value. Active and inactive are the calls of the source. The rule behind the calls is not given here.

Tests used:
[1] = target: T1, Guanylate cyclase soluble subunit alpha-1 (Rattus norvegicus) (UniProt P19686); experiment: Stimulation of rat recombinant sGCalpha1 subunit expressed in CHO cells using alpha-[32P]GTP as substrate assessed as >=3 fold increase in [32P]cGMP formation after 10 mins by radioimmunoassay; type: cell-based
T1 sequence (whole entry): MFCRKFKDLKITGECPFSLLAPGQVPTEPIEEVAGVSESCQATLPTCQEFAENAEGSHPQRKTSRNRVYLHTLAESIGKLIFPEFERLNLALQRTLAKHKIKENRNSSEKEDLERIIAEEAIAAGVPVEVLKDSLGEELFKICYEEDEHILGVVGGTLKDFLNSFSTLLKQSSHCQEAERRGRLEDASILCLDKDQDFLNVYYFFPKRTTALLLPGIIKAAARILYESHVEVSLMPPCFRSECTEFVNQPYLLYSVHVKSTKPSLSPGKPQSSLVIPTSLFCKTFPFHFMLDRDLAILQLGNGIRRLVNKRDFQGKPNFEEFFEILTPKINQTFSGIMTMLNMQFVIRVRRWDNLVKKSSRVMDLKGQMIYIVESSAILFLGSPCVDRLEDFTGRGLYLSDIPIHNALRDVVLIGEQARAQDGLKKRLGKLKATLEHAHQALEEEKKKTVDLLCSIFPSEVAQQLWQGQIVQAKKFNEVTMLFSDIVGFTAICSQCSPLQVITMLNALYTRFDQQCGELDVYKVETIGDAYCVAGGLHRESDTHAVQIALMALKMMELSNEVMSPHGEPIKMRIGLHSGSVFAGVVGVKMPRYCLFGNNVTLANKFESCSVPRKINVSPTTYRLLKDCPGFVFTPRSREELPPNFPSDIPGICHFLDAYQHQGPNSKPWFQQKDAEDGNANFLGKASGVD

[2] = Clearance in rat hepatocytes at 1 uM up to 90 mins by LC-MS/MS analysis; type: ADME, cell-based, Hepatocyte
Outline: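 Rat hepatocytes at 1 × 10^6 viable cells/mL (trypan blue-corrected) in Williams' medium E, 1 μM substrate, MeCN ≤1%, 37 °C, pH 7.4. Sampled at 2−90 min, quenched with MeCN, analysed by LC-MS/MS.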

Cytochrome P450 1A2 = target: T2, Cytochrome P450 1A2 (Homo sapiens, UniProt P05177); experiment: Inhibition of human liver microsomes CYP1A2 using phenacetin as substrate; type: ADME
T2 sequence (P05177 whole entry): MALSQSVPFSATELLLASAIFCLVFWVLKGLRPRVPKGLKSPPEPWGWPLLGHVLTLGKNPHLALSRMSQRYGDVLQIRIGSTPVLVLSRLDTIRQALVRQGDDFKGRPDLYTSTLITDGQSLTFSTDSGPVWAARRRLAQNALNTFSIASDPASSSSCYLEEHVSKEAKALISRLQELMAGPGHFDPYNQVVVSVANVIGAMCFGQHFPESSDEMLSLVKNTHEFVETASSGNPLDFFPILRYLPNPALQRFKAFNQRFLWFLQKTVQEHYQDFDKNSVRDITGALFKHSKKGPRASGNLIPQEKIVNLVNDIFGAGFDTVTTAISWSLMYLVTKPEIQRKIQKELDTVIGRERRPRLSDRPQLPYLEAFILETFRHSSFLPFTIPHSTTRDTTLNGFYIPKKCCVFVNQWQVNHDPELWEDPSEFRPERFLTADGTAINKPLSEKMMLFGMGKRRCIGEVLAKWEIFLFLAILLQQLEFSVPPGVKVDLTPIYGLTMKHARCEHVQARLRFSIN

Cytochrome P450 2D6 = Cytochrome P450 2D6 (Homo sapiens, UniProt P10635); experiment: Inhibition of human liver microsomes CYP2D6 using dextromethorphan as substrate; type: ADME
Cytochrome P450 3A4 = Cytochrome P450 3A4 (Homo sapiens, UniProt P08684); experiment: Inhibition of human liver microsomes CYP3A4 using testosterone as substrate preincubated with compound followed by substrate addition; type: ADME
[3] = Drug metabolism in human hepatocytes assessed as CYP-mediated (2S,3S,4S,5R,6R)-6-(6-amino-2-(5-fluoro-1-(2-fluorobenzyl)-1H-pyrazolo[3,4-b]pyridin-3-yl)-5-(methoxycarbonylamino)pyrimidin-4-ylamino)-3,4,5-trihydroxytetrahydro-2H-pyran-2-carboxylic acid metabolite formation; type: ADME, cell-based
[4] = Drug metabolism in human hepatocytes assessed as CYP-mediated methyl 4,6-diamino-2-(5-fluoro-1H-pyrazolo[3,4-b]pyridin-3-yl)pyrimidin-5-ylcarbamate metabolite formation; type: ADME, cell-based
Homo sapiens = species on record: Homo sapiens; experiment: Stimulation of sGC (unknown origin) using alpha-[32P]-GTP as substrate assessed as increase in [32P]-cGMP formation at 100 uM in presence of sGC inhibitor ODQ
Outline: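 Purified recombinant sGC (0.2 μg/mL) assayed by [32P]-cGMP formation from α-[32P]-GTP, with 200 μM GTP, 3 mM Mn2+/Mg2+ and 1 mM cGMP. Substrate turnover kept <10%. DMSO ≤1% (v/v). ODQ present. Activity expressed as x-fold over basal. Duplicates, repeated five times.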

[5] = Stimulation of rat sGC expressed in CHO cells using GTP as substrate assessed as increase in cGMP formation treated for 6 mins in presence of 100 nM SNAP by luminescence assay; type: cell-based
Outline: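 CHO reporter cells overexpressing sGC, cultured 1 or 2 d, then loaded 3 h with coelenterazine in calcium-free Tyrode. Compound serial dilutions applied 6 min. Calcium added (final 3 mM) and luminescence read for 40 s by CCD camera. SNAP co-applied at 30 or 100 nM where stated. ODQ condition: 10 μM ODQ pretreatment for 3 h.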

Saphenous artery = experiment: Vasorelaxant activity in normal Chinchilla rabbit saphenous artery ring administered at the beginning of the last resting period of 28 mins; type: functional; conditions: Oryctolagus cuniculus
Heart [6] = experiment: Antihypertensive activity in Wistar Langendorff-perfused heart rat model assessed as reduction in coronary perfusion pressure administered for 20 mins; type: functional, tissue-based
Outline: (§1)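 Male Wistar rats (200−250 g) anesthetized with Narcoren 100 mg/kg ip. Excised heart Langendorff-perfused at constant flow 10 mL/min with Krebs−Henseleit buffer gassed with 95% O2/5% CO2. Values expressed as relative change from baseline before compound application.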

Heart [7] = experiment: Cardiotoxicity in Wistar rat assessed as effect on contractility administered for 20 mins; type: toxicity, tissue-based; outline: as §1
Rattus norvegicus = experiment: Antihypertensive activity in L-NAME-treated renin transgenic rat co-expressing RenTG(mRRen2)27 assessed as reduction in heart hypertrophy in right ventricle administered qd via oral gavage up to 21 days relative to control; type: functional
Outline: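 Renin transgenic RenTG(mRRen2)27 male rats, 8 weeks old, on L-NAME drinking water (50 mg/L). Dosed by gavage qd with placebo (n = 20) or 3 or 10 mg/kg/day (n = 15 each). At day 22 animals were anesthetized and sacrificed, and left and right ventricles were dissected and weighed for hypertrophy. Unpaired t test versus placebo.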

Chain of Cytochrome P450 3A4 (P08684 whole entry): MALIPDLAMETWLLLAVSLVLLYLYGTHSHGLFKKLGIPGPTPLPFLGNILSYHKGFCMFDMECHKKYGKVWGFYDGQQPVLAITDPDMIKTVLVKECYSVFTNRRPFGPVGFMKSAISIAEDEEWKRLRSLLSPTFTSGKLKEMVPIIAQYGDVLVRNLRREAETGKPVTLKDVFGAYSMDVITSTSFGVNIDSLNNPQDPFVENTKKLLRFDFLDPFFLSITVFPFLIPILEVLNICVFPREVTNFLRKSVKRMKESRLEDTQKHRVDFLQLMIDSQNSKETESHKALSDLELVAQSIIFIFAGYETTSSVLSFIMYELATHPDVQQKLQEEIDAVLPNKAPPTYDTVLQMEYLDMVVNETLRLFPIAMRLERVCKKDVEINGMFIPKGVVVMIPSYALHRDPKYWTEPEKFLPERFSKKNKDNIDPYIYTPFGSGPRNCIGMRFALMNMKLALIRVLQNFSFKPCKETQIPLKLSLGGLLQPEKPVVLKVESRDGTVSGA
Chain of Cytochrome P450 2D6 (P10635 whole entry): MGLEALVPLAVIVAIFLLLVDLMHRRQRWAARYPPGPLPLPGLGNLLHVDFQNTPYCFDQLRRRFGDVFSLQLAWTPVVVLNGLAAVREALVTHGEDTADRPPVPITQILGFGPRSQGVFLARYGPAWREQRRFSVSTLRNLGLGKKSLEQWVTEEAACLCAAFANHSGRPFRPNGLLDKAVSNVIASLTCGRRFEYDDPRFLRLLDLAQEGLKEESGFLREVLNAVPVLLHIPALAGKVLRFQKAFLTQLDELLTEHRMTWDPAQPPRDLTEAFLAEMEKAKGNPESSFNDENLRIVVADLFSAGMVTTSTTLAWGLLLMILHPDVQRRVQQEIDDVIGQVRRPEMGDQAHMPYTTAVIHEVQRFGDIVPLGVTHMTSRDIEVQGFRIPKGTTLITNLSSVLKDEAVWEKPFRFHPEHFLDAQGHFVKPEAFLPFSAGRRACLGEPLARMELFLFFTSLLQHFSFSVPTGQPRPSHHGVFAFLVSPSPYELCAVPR

## COC(=O)Nc1c(N)nc(-c2nn(Cc3ccccc3F)c3ncc(F)cc23)nc1N [VERICIGUAT]
[1]
  MEC: 0.3 µM
[2]
  CLhep predicted at 1 µM: 1.67 mL/min/kg
Cytochrome P450 1A2
  pIC50: < 4.30
Cytochrome P450 2D6
  pIC50: < 4.30
Cytochrome P450 3A4
  pIC50: < 4.30
[3]
  Drug metabolism: Metabolite_Detected
[4]
  Drug metabolism: Metabolite_Detected
Homo sapiens
  Activity: inactive
[5]
  pEC50: 7.97
Saphenous artery
  pIC50: 8.25
Heart [6]
  Activity: Dose-dependent effect
Heart [7]
  Activity: Non-Toxic
Rattus norvegicus
  Activity: Dose-dependent effect
